How the values were obtained:
Assay type in all cases: functional
Conditions in all cases: read-out: DIZ
[1] = system: Aspergillus flavus; test: Antifungal activity against Aspergillus flavus at 12.5 ug/ml after 72 hrs by well plate method
[2] = system: Xanthomonas sp.; test: Antibacterial activity against Xanthomonas sp. at 12.5 ug/ml after 24 to 48 hrs by well plate diffusion method
Outline: (§1)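 Agar well diffusion: 15-20 mL agar per dish, plates dried 1 h at 37 ± 2 °C in laminar flow, then seeded. Wells cut with an agar punch, each loaded with compound dissolved in DMSO (6.25 or 12.5 μg/mL). DMSO solvent control, ciprofloxacin standard. Plates in triplicate, incubated 37 ± 2 °C for 24–48 h. Inhibition zone diameter read in mm, with SD.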

[3] = system: Aspergillus flavus; test: Antifungal activity against Aspergillus flavus at 6.25 ug/ml after 72 hrs by well plate method
[4] = system: Staphylococcus aureus; test: Antibacterial activity against Staphylococcus aureus at 6.25 ug/ml after 24 to 48 hrs by well plate diffusion method; outline: as §1
[5] = system: Escherichia coli; test: Antibacterial activity against Escherichia coli at 6.25 ug/ml after 24 to 48 hrs by well plate diffusion method; outline: as §1
[6] = system: Aspergillus terreus; test: Antifungal activity against Aspergillus terreus at 6.25 ug/ml after 72 hrs by well plate method
Outline: (§2)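 Sabouraud agar: peptone 10 g, glucose 40 g, agar 20 g per litre water, pH 5.7. Spore suspension made from a loopful of fungus in 3 mL normal saline and lawned on 20 mL agar per dish. Excess decanted, plates dried 1 h at 37 °C. Wells punched and loaded with compound in DMSO (6.25 or 12.5 μg/mL). DMSO control. Triplicate plates held at 25 °C for 72 h. Inhibition zone diameter measured. A. terreus strain NCIM 1325.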

[7] = system: Staphylococcus aureus; test: Antibacterial activity against Staphylococcus aureus at 12.5 ug/ml after 24 to 48 hrs by well plate diffusion method; outline: as §1
[8] = system: Penicillium sp.; test: Antifungal activity against Penicillium sp. at 6.25 ug/ml after 72 hrs by well plate method
[9] = system: Salmonella sp.; test: Antibacterial activity against Salmonella sp. at 12.5 ug/ml after 24 to 48 hrs by well plate diffusion method; outline: as §1
[10] = system: Xanthomonas sp.; test: Antibacterial activity against Xanthomonas sp. at 6.25 ug/ml after 24 to 48 hrs by well plate diffusion method; outline: as §1
[11] = system: Aspergillus niger; test: Antifungal activity against Aspergillus niger at 6.25 ug/ml after 72 hrs by well plate method
[12] = system: Salmonella sp.; test: Antibacterial activity against Salmonella sp. at 6.25 ug/ml after 24 to 48 hrs by well plate diffusion method; outline: as §1
[13] = system: Aspergillus terreus; test: Antifungal activity against Aspergillus terreus at 12.5 ug/ml after 72 hrs by well plate method; outline: as §2
[14] = system: Aspergillus niger; test: Antifungal activity against Aspergillus niger at 12.5 ug/ml after 72 hrs by well plate method
[15] = system: Escherichia coli; test: Antibacterial activity against Escherichia coli at 12.5 ug/ml after 24 to 48 hrs by well plate diffusion method; outline: as §1
[16] = system: Penicillium sp.; test: Antifungal activity against Penicillium sp. at 12.5 ug/ml after 72 hrs by well plate method

Row | SMILES | zone of inhibition at 12.5 µg/mL [1] [mm] | zone of inhibition at 12.5 µg/mL [2] [mm] | zone of inhibition at 6.25 µg/mL [3] [mm] | zone of inhibition at 6.25 µg/mL [4] [mm] | zone of inhibition at 6.25 µg/mL [5] [mm] | zone of inhibition at 6.25 µg/mL [6] [mm] | zone of inhibition at 12.5 µg/mL [7] [mm] | zone of inhibition at 6.25 µg/mL [8] [mm] | zone of inhibition at 12.5 µg/mL [9] [mm] | zone of inhibition at 6.25 µg/mL [10] [mm] | zone of inhibition at 6.25 µg/mL [11] [mm] | zone of inhibition at 6.25 µg/mL [12] [mm] | zone of inhibition at 12.5 µg/mL [13] [mm] | zone of inhibition at 12.5 µg/mL [14] [mm] | zone of inhibition at 12.5 µg/mL [15] [mm] | zone of inhibition at 12.5 µg/mL [16] [mm]
1 | Fc1ccc(-c2cc(-c3nc4ccccc4[nH]3)c3ccccc3n2)cc1 | 12 | 12 | 11 | 12 | 11 | 12 | 13 | 15 | 15 | 11 | 11 | 9 | 14 | 12 | 16 | 17
2 | Fc1ccc(-c2cc(-c3nc4cc(Cl)c(Cl)cc4[nH]3)c3ccccc3n2)cc1 | 10 | 22 | 10 | 12 | 12 | 10 | 16 | 12 | 12 | 20 | 10 | 11 | 11 | 12 | 16 | 12

Reference: ChEMBL document CHEMBL2040711, “Synthesis, characterization and antimicrobial studies of some new quinoline incorporated benzimidazole derivatives” (2012)
